In ChEMBL document CHEMBL1146084, “Discovery of orally efficacious melanin-concentrating hormone receptor-1 antagonists as antiobesity agents. Synthesis, SAR, and biological evaluation of bicyclo[3.1.0]hexyl ureas” (J Med Chem, 2006):

Assays:
[1] = molecular target: Melanin-concentrating hormone receptor 1 (Mus musculus) (UniProt Q8JZL2); test: Receptor occupancy ex vivo by displacement of [125I]S36057 binding from MCHR1 in C57BL/6N mouse brain after 24 hrs at 30 mg/kg, po; assay type: functional, organism-based; set-up: dose 30 mg/kg
Melanin-concentrating hormone receptor 1 (Mus musculus), sequence (Q8JZL2 whole entry): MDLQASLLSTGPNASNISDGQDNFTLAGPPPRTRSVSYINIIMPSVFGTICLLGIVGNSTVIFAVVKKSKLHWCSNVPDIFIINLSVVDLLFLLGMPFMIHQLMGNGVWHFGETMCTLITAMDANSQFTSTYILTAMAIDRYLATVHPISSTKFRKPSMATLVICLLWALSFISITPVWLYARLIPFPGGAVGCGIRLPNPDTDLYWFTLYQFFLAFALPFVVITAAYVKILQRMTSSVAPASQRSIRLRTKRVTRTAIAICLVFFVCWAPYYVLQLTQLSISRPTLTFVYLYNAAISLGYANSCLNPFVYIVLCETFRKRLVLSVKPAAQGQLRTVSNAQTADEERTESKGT
Method in brief: (§1)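 Male C57Bl/6NCrl:BR mice given vehicle (HPβCD) or compound orally; killed by CO2 at 6 or 24 h post-dose (chronic studies: 24 h after last daily dose, n = 3/group). 16 µm frozen caudate putamen sections incubated 30 min at room temperature with 700 pM [125I]-S36057 in MCH-R1 binding buffer; 1 µM MCH defines nonspecific binding. Phosphorimager quantitation; % inhibition versus vehicle.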

[2] = molecular target: T1, Melanin-concentrating hormone receptor 1 (Homo sapiens, UniProt Q99705); test: Displacement of [125I]MCH from human MCHR1 expressed in CHO cell; assay type: cell-based
T1 sequence (Q99705 whole entry): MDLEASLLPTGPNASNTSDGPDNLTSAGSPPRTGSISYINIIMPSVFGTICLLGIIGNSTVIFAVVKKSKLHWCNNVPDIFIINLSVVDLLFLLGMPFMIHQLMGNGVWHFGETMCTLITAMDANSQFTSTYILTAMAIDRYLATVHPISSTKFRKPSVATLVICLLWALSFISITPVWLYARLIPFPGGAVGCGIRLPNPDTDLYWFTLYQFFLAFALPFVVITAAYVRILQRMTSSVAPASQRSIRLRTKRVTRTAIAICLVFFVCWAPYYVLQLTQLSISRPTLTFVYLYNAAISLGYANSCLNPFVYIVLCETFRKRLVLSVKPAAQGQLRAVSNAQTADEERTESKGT

[3] = molecular target: Melanin-concentrating hormone receptor 1 (Mus musculus) (UniProt Q8JZL2); test: Receptor occupancy ex vivo by displacement of [125I]S36057 binding from MCHR1 in C57BL/6N mouse brain after 6 hrs at 30 mg/kg, po; assay type: functional, organism-based; set-up: dose 30 mg/kg; method in brief: as §1
[4] = (§2) AUC (0-6h) in rat at 10 mg/kg, po; assay type: ADME, organism-based, Plasma; set-up: time < 6 hr, dose 10 mg/kg, route oral; conditions: plasma
Mus musculus [5] = test: Reduction of food intake in orally dosed C57BL/6N DIO mouse after 24 hrs at 30 mg/kg relative to control; assay type: functional; conditions: route oral
Method in brief: (§3)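 Male C57Bl/6NCrl:BR mice made obese on a 45%-fat diet, individually housed, 12 h light/dark, 22 °C; acclimated to oral 20% hydroxypropyl-β-cyclodextrin vehicle for 2-3 days. Single oral 30 mg/kg dose in 20% HPβCD; food intake weighed to 0.01 g at 2, 6 and 24 h, expressed as % of vehicle ± SEM.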

Mus musculus [6] = test: Reduction of food intake in orally dosed C57BL/6N DIO mouse after 2 hrs at 30 mg/kg relative to control; assay type: functional; set-up: Activity: scale not given: the % may be the effect or the level left; conditions: route oral; method in brief: as §3
Mus musculus [7] = test: Reduction of food intake in orally dosed C57BL/6N DIO mouse after 6 hrs at 30 mg/kg relative to control; assay type: functional; conditions: route oral; method in brief: as §3
Rattus norvegicus = test: as §2; assay type: ADME, organism-based, Plasma; set-up: time < 6 hr, dose 10 mg/kg, route oral; conditions: in vivo, 6 h
[8] = molecular target: T1, Melanin-concentrating hormone receptor 1; test: Inhibition of MCH-mediated calcium influx in CHO cells expressing human MCHR1 by FLIPR assay; assay type: functional, cell-based
Method in brief: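 After two washes, treated with vehicle (buffer, 2% DMSO) or compound, then stimulated with 30 nM MCH; intracellular Ca²⁺ change read by FLIPR.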

Activity [1]	Ki [2]	Activity [3]	AUC(0-t) at 6 h [4]	SMILES	also measured
12%	13 nM	25%		CN1CCN(CCCN(C(=O)Nc2ccc(F)c(Cl)c2)[C@@H]2CC[C@]3(c4ccsc4)C[C@H]23)CC1 (relative stereo)	
0%	3.3 nM	73%	722 ng·h/mL	CN1CCN(CCCN(C(=O)Nc2ccc(F)c(Cl)c2)[C@@H]2CC[C@]3(c4cccc(F)c4)C[C@H]23)CC1 (relative stereo)	
11%		25%		CN1CCN(CCCN(C(=O)Nc2ccc(F)c(Cl)c2)[C@@H]2CC[C@]3(c4cccnc4)C[C@H]23)CC1 (relative stereo)	
	605 nM			N#Cc1cccc(C2=CC(N(CCN3CCCC3)C(=O)Nc3cc(Cl)cc(Cl)c3)CC2)c1 (configuration not stated)	
		57%	999 ng·h/mL	N#Cc1cccc([C@]23CC[C@@H](N(CCN4CCCCC4)C(=O)Nc4ccc(F)c(Cl)c4)[C@H]2C3)c1 (relative stereo)	
	9.3 nM	8%	2340 ng·h/mL	CN1CCN(CCCN(C(=O)Nc2ccc(F)c(Cl)c2)[C@@H]2CC[C@]3(c4ccc(S(C)(=O)=O)cc4)C[C@H]23)CC1 (relative stereo)	
	974 nM			CS(=O)(=O)c1ccc([C@]23CC[C@@H](N(CC4CCN(S(C)(=O)=O)CC4)C(=O)Nc4ccc(F)c(Cl)c4)[C@H]2C3)cc1 (relative stereo)	
17%	10 nM	37%		CN1CCN(CCCN(C(=O)Nc2ccc(F)c(Cl)c2)[C@@H]2CC[C@]3(c4cccc(N)c4)C[C@H]23)CC1 (relative stereo)	
4%	33 nM	0%		Cc1cccc([C@]23CC[C@@H](N(CCCN4CCN(C)CC4)C(=O)Nc4ccc(F)c(Cl)c4)[C@H]2C3)c1 (relative stereo)	
			436 ng·h/mL	CN1CCN(CCCN(C(=O)Nc2ccc(F)c(Cl)c2)[C@@H]2CC[C@]3(c4cccc(Cl)c4)C[C@H]23)CC1	
	2.5 nM	64%	450 ng·h/mL	N#Cc1cccc([C@]23CC[C@@H](N(CCCCN4CCOCC4)C(=O)Nc4ccc(F)c(C(F)(F)F)c4)[C@H]2C3)c1 (relative stereo)	Food intake (% of vehicle control) (Mus musculus [5]): 94.1%; Food intake (% of vehicle) (Mus musculus [6]): 88%; Food intake (% of vehicle control) (Mus musculus [7]): 83.4%
15%		96%	578 ng·h/mL	CN1CCN(CCCN(C(=O)Nc2ccc(F)c(Cl)c2)[C@@H]2CC[C@]3(c4ccc(OC(F)(F)F)cc4)C[C@H]23)CC1 (relative stereo)	Food intake (% of vehicle control) (Mus musculus [5]): 85.9%; Activity (Mus musculus [6]): 86.2%; Food intake (% of vehicle control) (Mus musculus [7]): 80.5%
0%	4.4 nM	97%	1610 ng·h/mL	CN1CCN(CCCN(C(=O)Nc2ccc(F)c(Cl)c2)[C@@H]2CC[C@]3(c4ccc(F)c(F)c4)C[C@H]23)CC1 (relative stereo)	
	394 nM			CN1CCN(CCCN(C(=O)Nc2ccc(F)c(Cl)c2)[C@@H]2CC[C@]3(c4cccc(NS(C)(=O)=O)c4)C[C@H]23)CC1 (relative stereo)	
	1620 nM			CS(=O)(=O)c1ccc([C@]23CC[C@@H](N(CCCN4CCCC4=O)C(=O)Nc4ccc(F)c(Cl)c4)[C@H]2C3)cc1 (relative stereo)	
		53%	1460 ng·h/mL	CN1CCN(CCN(C(=O)Nc2ccc(F)c(C(F)(F)F)c2)[C@@H]2CC[C@]3(c4cccc(C#N)c4)C[C@H]23)CC1 (relative stereo)	
		72%	1160 ng·h/mL	N#Cc1cccc([C@]23CC[C@@H](N(CCCCN4CCCCC4)C(=O)Nc4ccc(F)c(C(F)(F)F)c4)[C@H]2C3)c1 (relative stereo)	Food intake (% of vehicle control) (Mus musculus [5]): 102%; Food intake (% of vehicle) (Mus musculus [6]): 92%; Food intake (% of vehicle control) (Mus musculus [7]): 101.1%
0%	7 nM	65%	2740 ng·h/mL	CN1CCN(CCCN(C(=O)Nc2ccc(F)c(Cl)c2)[C@@H]2CC[C@]3(c4cc(F)cc(F)c4)C[C@H]23)CC1 (relative stereo)	
		32%		N#Cc1cccc([C@]23CC[C@@H](N(CCN4CC[C@@H](O)C4)C(=O)Nc4ccc(F)c(Cl)c4)[C@H]2C3)c1 (stereo in doubt; (+)-23c) [listing 1 of 2 here]	
36%	4 nM	81%	3080 ng·h/mL	CN1CCN(CCCN(C(=O)Nc2ccc(F)c(C(F)(F)F)c2)[C@@H]2CC[C@]3(c4ccc(F)c(C#N)c4)C[C@H]23)CC1 (relative stereo)	

Activity [1]	Ki [2]	Activity [3]	AUC(0-t) at 6 h [4]	SMILES	also measured
		57%		N#Cc1cccc([C@]23CC[C@@H](N(CCN4CC[C@@H](O)C4)C(=O)Nc4ccc(F)c(Cl)c4)[C@H]2C3)c1 (stereo in doubt; (-)-23d) [listing 1 of 2 here]	
12%	29 nM	39%	504 ng·h/mL	CN1CCN(CCCN(C(=O)Nc2ccc(F)c(Cl)c2)[C@@H]2CC[C@]3(c4cccc(OC(F)(F)F)c4)C[C@H]23)CC1 (relative stereo)	
			822 ng·h/mL	N#Cc1cccc([C@]23CC[C@@H](N(CCN4CCCC4)C(=O)Nc4ccc(F)c(Cl)c4)[C@H]2C3)c1 (relative stereo)	
		81%	2190 ng·h/mL	N#Cc1cccc([C@]23CC[C@@H](N(CCN4CC[C@@H](O)C4)C(=O)Nc4ccc(F)c(C(F)(F)F)c4)[C@H]2C3)c1	Food intake (% of vehicle control) (Mus musculus [5]): 80.8%; Food intake (% of vehicle) (Mus musculus [6]): 65.7%; Food intake (% of vehicle control) (Mus musculus [7]): 68.2%
		40%	140 ng·h/mL	CC(C)CN1CCN(CCN(C(=O)Nc2ccc(F)c(C(F)(F)F)c2)[C@@H]2CC[C@]3(c4cccc(C#N)c4)C[C@H]23)CC1 (relative stereo)	
	13 nM			N#Cc1cccc([C@]23CC[C@@H](N(CCN4CC[C@@H](O)C4)C(=O)Nc4ccc(F)c(Cl)c4)[C@H]2C3)c1 (stereo in doubt; (+)-23c) [listing 2 of 2 here]	AUC (Rattus norvegicus): 585 ng·h/mL
0%		79%	1130 ng·h/mL	CN1CCN(CCCN(C(=O)Nc2ccc(F)c(Cl)c2)[C@@H]2CC[C@]3(c4ccccc4)C[C@H]23)CC1 (relative stereo)	
6%	3.5 nM	100%	1660 ng·h/mL	CN1CCN(CCCN(C(=O)Nc2ccc(F)c(C(F)(F)F)c2)[C@@H]2CC[C@]3(c4ccc(C#N)c(F)c4)C[C@H]23)CC1 (relative stereo)	
		85%	1680 ng·h/mL	CN1CCN(CCCCN(C(=O)Nc2ccc(F)c(C(F)(F)F)c2)[C@@H]2CC[C@]3(c4cccc(C#N)c4)C[C@H]23)CC1 (relative stereo)	Food intake (% of vehicle control) (Mus musculus [5]): 89.1%; Food intake (% of vehicle) (Mus musculus [6]): 81.1%; Food intake (% of vehicle control) (Mus musculus [7]): 81.6%
				N#Cc1cccc([C@]23CC[C@@H](N(CCN4CC[C@@H](O)C4)C(=O)Nc4ccc(F)c(Cl)c4)[C@H]2C3)c1 (stereo in doubt; (-)-23d) [listing 2 of 2 here]	AUC (Rattus norvegicus): 2404 ng·h/mL
	161 nM			CN1CCN(CCCN(C(=O)Nc2ccc(F)c(Cl)c2)[C@@H]2CC[C@@H](c3cccc(C#N)c3)C2)CC1 (relative stereo)	
	727 nM			CN1CCN(CCCN(C(=O)Nc2ccc(F)c(Cl)c2)[C@@H]2CC[C@]3(c4cccc(S(C)(=O)=O)c4)C[C@H]23)CC1 (relative stereo)	
29%	1.8 nM	100%	2170 ng·h/mL	CN1CCN(CCCN(C(=O)Nc2ccc(F)c(C(F)(F)F)c2)[C@@H]2CC[C@]3(c4ccc(F)cc4)C[C@H]23)CC1 (relative stereo)	Kb [8]: 15 nM
0%		18%		CC(=O)Nc1cccc([C@]23CC[C@@H](N(CCCN4CCN(C)CC4)C(=O)Nc4ccc(F)c(Cl)c4)[C@H]2C3)c1 (relative stereo)	
0%	2.9 nM	73%	571 ng·h/mL	COc1cccc([C@]23CC[C@@H](N(CCCN4CCN(C)CC4)C(=O)Nc4ccc(F)c(C(F)(F)F)c4)[C@H]2C3)c1 (relative stereo)	Kb [8]: 8 nM
7%	2.8 nM	100%	438 ng·h/mL	COc1ccc([C@]23CC[C@@H](N(CCCN4CCN(C)CC4)C(=O)Nc4ccc(F)c(C(F)(F)F)c4)[C@H]2C3)cc1 (relative stereo)	Kb [8]: 9 nM
0%	8 nM	27%	3470 ng·h/mL	N#Cc1ccc([C@]23CC[C@@H](N(CCCN4CCNCC4)C(=O)Nc4ccc(F)c(C(F)(F)F)c4)[C@H]2C3)cc1 (relative stereo)	Kb [8]: 9 nM
	15 nM	69%	1490 ng·h/mL	N#Cc1cccc([C@@]23CC[C@H](N(CCN4CCCC4)C(=O)Nc4cc(Cl)cc(Cl)c4)[C@@H]2C3)c1	
10%	2.3 nM	85%	888 ng·h/mL	CN1CCN(CCCN(C(=O)Nc2ccc(F)c(C(F)(F)F)c2)[C@@H]2CC[C@]3(c4cccc(F)c4)C[C@H]23)CC1 (relative stereo)	
	2190 nM			CN1CCN(CCCN(C(=O)Nc2ccc(F)c(Cl)c2)[C@H]2CC[C@@H](c3cccc(C#N)c3)C2)CC1 (relative stereo)	
